# Assay results of several laboratories.
# Target: Activin receptor type-1 (ACVR1, Homo sapiens, UniProt Q04771)
# One construct used (Q04771 1-509): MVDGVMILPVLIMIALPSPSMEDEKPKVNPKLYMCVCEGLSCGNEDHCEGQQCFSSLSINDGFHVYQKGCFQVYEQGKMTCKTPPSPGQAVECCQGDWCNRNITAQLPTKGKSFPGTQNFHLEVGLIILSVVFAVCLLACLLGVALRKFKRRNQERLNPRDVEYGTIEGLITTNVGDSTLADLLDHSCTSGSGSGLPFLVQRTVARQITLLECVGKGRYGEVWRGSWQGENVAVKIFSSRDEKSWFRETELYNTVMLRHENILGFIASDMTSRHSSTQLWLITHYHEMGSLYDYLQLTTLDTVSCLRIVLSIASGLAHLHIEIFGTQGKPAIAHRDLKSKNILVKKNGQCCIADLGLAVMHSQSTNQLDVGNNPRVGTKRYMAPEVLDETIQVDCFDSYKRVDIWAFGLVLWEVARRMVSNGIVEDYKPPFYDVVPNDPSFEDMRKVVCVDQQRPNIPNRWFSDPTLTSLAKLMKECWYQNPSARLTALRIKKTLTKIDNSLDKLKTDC
Structure (SMILES),test,setting,endpoint,value
Cn1c2c(c3ccc(Cl)c(Cl)c31)C(C#N)C(C)(C)NC2=O (stereo not drawn),"thermal stability, DSF",10 µM,ΔTm,1.1 °C
COc1cc(Cl)c(C(=O)N[C@@H](CN[C@H]2CC[C@@H](N)CC2)Cc2ccc(C#N)cc2)cc1-c1ccc(CN[C@H](C)c2ccc(C)cc2)o1,"enzyme activity, inhibitor",1 µM,remaining activity,89%
CC(C)CC(=O)N1CCc2nc(-c3ccc(Br)cc3)nc(N(C)Cc3ccccc3)c2C1,"cell-free assay, competition with immobilised ligand",0.1 µM,remaining binding,100%
CCN1CCC2(CC1)NC(=O)c1c(c3ccc(Cl)c(Cl)c3n1C)C2C#N (racemic),"thermal stability, DSF",10 µM,ΔTm,-0.1 °C
C#Cc1cccc(Nc2ncnc3cc(OCCOC)c(OCCOC)cc23)c1,cell-free assay,0.5 µM,remaining signal,101%
O=C(O)[C@H]1[C@H](Cn2nnc3ccccc3c2=O)CC[C@@H]1C(=O)c1ccc(OCCC2CCOCC2)cc1,"cell-free assay, competition with immobilised ligand",1 µM,remaining binding,100%
CN1CC(Oc2cnc(C#N)cc2-c2ccn3nc(NC(=O)C4CC4)cc3c2)C1,"enzyme activity, inhibitor",1 µM,inhibition,-8%
Cc1sc(C(=O)NC2COC2)cc1-n1cc(NC(=O)Nc2c(F)cccc2Cl)cn1,"enzyme activity, inhibitor",10 µM,remaining activity,108%
Cn1c2c(c3ccc(Cl)c(Cl)c31)C(C#N)C1(CCOCC1)NC2=O (stereo not drawn),"thermal stability, DSF",10 µM,ΔTm,0.1 °C
CC(C)(C)c1nc2c(s1)c1nc(N)ncc1c1ccc(NS(=O)(=O)c3c(F)cccc3F)c(F)c12,"enzyme activity, inhibitor, radiometric",1 µM,remaining activity,79%
O=C(NS(=O)(=O)c1ccc(NCC2CCOCC2)c([N+](=O)[O-])c1)c1ccc(N2CCN(Cc3ccc(C(F)(F)F)cc3-c3ccc(Cl)cc3)CC2)cc1Oc1cnc2[nH]ccc2c1,"cell-free assay, competition with immobilised ligand",1 µM,remaining binding,89%
Cc1cnc(NC2CCOCC2)nc1-n1cnc(C(=O)NC(CN)c2cc(F)cc(Cl)c2)c1 (stereo not drawn),"enzyme activity, inhibitor, radiometric",1 µM,remaining activity,96%
COc1cccc(CNC(=O)c2nc3scc(COCc4ccc(C(=O)O)cc4)c3c(=O)[nH]2)c1,"cell-free assay, competition with immobilised ligand",1 µM,remaining binding,94.3%
Cc1cc(NC(=O)c2cccc3cc(-c4cccc5[nH]nc(N)c45)ccc23)ccc1F,"enzyme activity, inhibitor",0.1 µM,activity vs control,105%
Nc1cnc(N2CCc3cc(S(=O)(=O)Nc4c(F)cc(Cl)cc4F)cc(N4CCCC4=O)c32)nc1,"cell-free assay, competition with immobilised ligand",1 µM,remaining binding,100%
Clc1ccc(Nc2nnc(Cc3ccncc3)c3ccccc23)cc1,cell-free assay,0.5 µM,remaining signal,96.1%
CN([C@@H]1CCc2c(CC(=O)O)c3ccccc3n2C1)S(=O)(=O)c1ccc(F)cc1,"cell-free assay, competition with immobilised ligand",1 µM,remaining binding,100%
O=C1Nc2ccc(Cl)cc2C1=Cc1cc(Cl)c(O)c(Cl)c1,cell-free assay,0.5 µM,remaining signal,130%
Cc1ccc(C(=O)Nc2ccc(CN3CCN(C)CC3)c(C(F)(F)F)c2)cc1C#Cc1cnc2cccnn12,cell-free assay,23.5 nM,remaining signal,100%
O=C1NC(=O)c2cc(Nc3ccc(F)cc3)c(Nc3ccc(F)cc3)cc21,cell-free assay,0.5 µM,remaining signal,92.3%
CCC1(CC)NC(=O)c2c(c3ccc(Cl)c(Cl)c3n2C)C1C#N (stereo not drawn),"thermal stability, DSF",10 µM,ΔTm,0.2 °C
